Paper PMC3312100 (Frontiers in Systems Neuroscience, 2012)
Entries after “also recorded” stand apart in the source; their conditions may differ.

Experiments:
[1] = molecular target: human histamine H3 receptor (Homo sapiens, UniProt Q9Y5N1); assay: [3H]Nα-methylhistamine competition binding assay, membranes of HEK-293 cells; conditions: for Selectivity for hH3R over hH1R and hH4R (in words): comparison of Ki values of Table 1
How it was run: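 Membranes came from HEK-293 cells stably expressing recombinant hH3R, with protein measured by Bradford. They were incubated with 2 nM [3H]Nα-methylhistamine and test compound from 0.01 nM to 100 μM at seven concentrations. Non-specific binding was defined with 10 μM pitolisant. Values are means of at least three independent experiments, each in triplicate.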

[2] = Fluorescence characterization; format: physicochemical; conditions: for Fluorescence emission intensity (in words): Figure 2, Appendix
How it was run: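 Test compound was dissolved at 10 mM in buffer (12.5 mM MgCl2, 100 mM NaCl, 75 mM Tris/HCl, pH 7.4). Absorption and emission spectra were recorded on a fluorometer at room temperature. Emission spectra used 405 nm excitation.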

Sequence of human histamine H3 receptor (Q9Y5N1 whole entry): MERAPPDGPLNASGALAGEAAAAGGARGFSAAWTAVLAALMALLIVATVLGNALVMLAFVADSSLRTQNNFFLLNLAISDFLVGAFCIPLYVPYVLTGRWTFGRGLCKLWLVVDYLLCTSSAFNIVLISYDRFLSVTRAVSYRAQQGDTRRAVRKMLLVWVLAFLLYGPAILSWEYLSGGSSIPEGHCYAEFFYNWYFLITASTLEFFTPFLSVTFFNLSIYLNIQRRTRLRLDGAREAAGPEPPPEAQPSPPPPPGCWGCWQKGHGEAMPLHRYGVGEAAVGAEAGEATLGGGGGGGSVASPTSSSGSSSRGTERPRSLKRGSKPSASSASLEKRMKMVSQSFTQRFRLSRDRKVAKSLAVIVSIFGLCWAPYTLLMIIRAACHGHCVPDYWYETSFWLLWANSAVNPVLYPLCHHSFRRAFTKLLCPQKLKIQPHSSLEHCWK

SMILES | Affinity at the human histamine H3 receptor (in words) [1] | Area of the fluorescence spectrum of emission [2] | Selectivity for hH3R over hH1R and hH4R (in words) [1] | Fluorescence emission intensity (in words) [2]
O=C1CCCc2ccc(OCc3ccc(OCCCN4CCCCC4)cc3)cc21 [Compound 8, 7-(4-(3-(Piperidin-1-yl)propoxy)benzyloxy)-1-tetralone] |  |  | one of the highest selectivity | 
CN(C)c1ccc(/C=C2\CCc3cc(OCc4ccc(OCCCN5CCCCC5)cc4)ccc3C2=O)cc1 [Compound 9, (E)-2-(4-(Dimethylamino)benzylidene)-6-(4-(3-(piperidin-1-yl)propoxy)benzyloxy)-1-tetralone] | highest affinity | yellow area | most selective compound in the fluorescent chalcone series; also recorded: most human histamine H3 receptor selective | most intense compound; also recorded: highest intensity of all synthesized compounds
CN(C)c1ccc(/C=C/C=C2\CCc3cc(OCCCN4CCCCC4)ccc3C2=O)cc1 [Compound 5, (E)-2-((E)-3-(4-(Dimethylamino)phenyl)allylidene)-6-(3-(piperidin-1-yl)propoxy)-1-tetralone] |  |  | less selective chalcone; also recorded: not as selective as compound 9 | emits more intensive

Further lines, with some results ahead:

Affinity at the human histamine H3 receptor (in words) [1] | Area of the fluorescence spectrum of emission [2] | SMILES | Selectivity for hH3R over hH1R and hH4R (in words) [1] | Fluorescence emission intensity (in words) [2]
 | yellow area | CN(C)c1ccc(/C=C2\CCc3ccc(OCCCN4CCCCC4)cc3C2=O)cc1 [Compound 4, (E)-2-(4-(Dimethylamino)benzylidene)-7-(3-(piperidin-1-yl)propoxy)-1-tetralone] |  | 
 | yellow area | CN(C)c1ccc(/C=C2\CCc3ccc(OCc4ccc(OCCCN5CCCCC5)cc4)cc3C2=O)cc1 [Compound 10, (E)-2-(4-(Dimethylamino)benzylidene)-7-(4-(3-(piperidin-1-yl)propoxy)benzyloxy)-1-tetralone] |  | 
 | yellow area | CN(C)c1ccc(/C=C2\CCc3cc(OCCCN4CCCCC4)ccc3C2=O)cc1 [Compound 3, (E)-2-(4-(Dimethylamino)benzylidene)-6-(3-(piperidin-1-yl)propoxy)-1-tetralone] |  | 
